{"source": "ChEMBL document CHEMBL4406880", "about": "“Design, synthesis, and bioactivity of dihydropyrimidine derivatives as kinesin spindle protein inhibitors” (Bioorg Med Chem, 2019)", "format_in_all_cases": "functional", "key": {"[1]": {"test_system": "HT-29", "test": "Growth inhibition of human HT-29 cells assessed as cell viability at 0.1 uM incubated for 48 hrs by sulforhodamine B assay", "conditions": "HT-29, 48 h, read-out: Activity"}, "[2]": {"test_system": "HT-29", "test": "Growth inhibition of human HT-29 cells assessed as cell viability at 1 uM incubated for 48 hrs by sulforhodamine B assay", "conditions": "HT-29, 48 h, read-out: Activity"}, "[3]": {"test_system": "HL-60(TB)", "test": "Growth inhibition of human HL-60(TB) cells assessed as cell viability at 100 uM incubated for 48 hrs by sulforhodamine B assay", "conditions": "HL-60, 48 h, read-out: Activity", "outline": "(§1)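 NCI-60 five-dose assay, SRB end-point, same culture conditions. Compound is tested at tenfold dilutions of 0.01, 0.1, 1, 10 and 100 µM for 48 h at 37 °C, with DMSO/PBS vehicle controls. Percentage growth at each concentration is taken against untreated cells and a time-zero plate. GI50 is 50% net growth decrease, TGI is total growth inhibition, and LC50 is 50% loss of initial cells.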"}, "[4]": {"test_system": "MOLT-4", "test": "Growth inhibition of human MOLT4 cells assessed as cell viability at 1 uM incubated for 48 hrs by sulforhodamine B assay", "conditions": "MOLT-4, 48 h, read-out: Activity"}, "[5]": {"test_system": "RPMI-8226", "test": "Growth inhibition of human RPMI8226 cells incubated for 48 hrs by sulforhodamine B assay", "conditions": "RPMI-8226, 48 h", "outline": "as §1"}, "[6]": {"test_system": "Malme-3M", "test": "Growth inhibition of human MALME-3M cells incubated for 48 hrs by sulforhodamine B assay", "outline": "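NCI-60 five-dose SRB assay in RPMI 1640 with 5% FBS, 37 °C, 5% CO2. Compound given at five tenfold dilutions, 0.01–100 µM, for 48 h. Adherent cells fixed with TCA, suspension cells with 16% final TCA. Bound SRB read at 515 nm and growth calculated against time-zero and untreated controls. GI50 taken from dose–response curves as the concentration giving a 50% decrease in net cell growth.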"}, "[7]": {"test_system": "CCRF-CEM", "test": "Growth inhibition of human CCRF-CEM cells incubated for 48 hrs by sulforhodamine B assay", "outline": "(§2)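 NCI-60 five-dose mode: five tenfold dilutions (0.01, 0.1, 1, 10, 100 µM) are applied for 48 h to cells in RPMI 1640 with 5% FBS at 37 °C. Endpoint is TCA fixation with sulforhodamine B read at 515 nm. % growth comes from the 0 h and control absorbances. GI50 is the concentration giving a 50% reduction in net cell growth.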"}, "[8]": {"test_system": "M14", "test": "Growth inhibition of human M14 cells assessed as cell viability at 100 uM incubated for 48 hrs by sulforhodamine B assay", "conditions": "M14, 48 h, read-out: Activity"}, "[9]": {"test_system": "A549", "test": "Growth inhibition of human A549/ATCC cells assessed as cell viability at 100 uM incubated for 48 hrs by sulforhodamine B assay", "conditions": "A549, 48 h, read-out: Activity", "outline": "as §2"}, "[10]": {"test_system": "SNB-19", "test": "Growth inhibition of human SNB19 cells assessed as cell viability at 0.001 uM incubated for 48 hrs by sulforhodamine B assay relative to control", "conditions": "SNB-19, 48 h, read-out: Activity"}, "[11]": {"test_system": "OVCAR-5", "test": "Growth inhibition of human OVCAR5 cells assessed as cell viability at 0.1 uM incubated for 48 hrs by sulforhodamine B assay", "conditions": "OVCAR-5, 48 h, read-out: Activity"}, "[12]": {"test_system": "COLO 205", "test": "Growth inhibition of human COLO205 cells assessed as cell viability at 0.001 uM incubated for 48 hrs by sulforhodamine B assay relative to control", "conditions": "COLO 205, 48 h, read-out: Activity"}, "[13]": {"test_system": "PC-3", "test": "Growth inhibition of human PC3 cells incubated for 48 hrs by sulforhodamine B assay", "conditions": "PC-3, 48 h", "outline": "(§3)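 NCI-60 five-dose SRB assay. Cells were exposed for 48 h to tenfold dilutions of 0.01, 0.1, 1, 10 and 100 µM, in RPMI 1640 with 5% FBS. Plates fixed with TCA at the time of drug addition served as the time-zero reference. GI50 is the concentration giving a 50% reduction in net growth. TGI is total growth inhibition. LC50 is a net 50% loss of the initial cells.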"}, "[14]": {"test_system": "OVCAR-5", "test": "Growth inhibition of human OVCAR5 cells assessed as cell viability at 1 uM incubated for 48 hrs by sulforhodamine B assay", "conditions": "OVCAR-5, 48 h, read-out: Activity"}, "[15]": {"test_system": "HCT-116", "test": "Growth inhibition of human HCT116 cells assessed as cell viability at 100 uM incubated for 48 hrs by sulforhodamine B assay", "conditions": "HCT-116, 48 h, read-out: Activity"}, "[16]": {"test_system": "SNB-75", "test": "Cell cycle arrest in human SNB75 cells assessed as accumulation in G2/M phase at 2 uM incubated for 24 hrs by propidium iodide based flow cytometry (reference value: 10.46 %)", "outline": "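SNB-75 cells were exposed to 2 µM for 24 h at 37 °C, 5% CO2, then washed with PBS and fixed in 70% ethanol on ice for 15 min. They were stained 1 h at room temperature with 50 µg/mL propidium iodide, 0.1 mg/mL RNase A and 0.05% Triton X-100. DNA content was read by flow cytometry to give the % of cells in pre-G1, G0/G1, S and G2/M.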"}, "[17]": {"test_system": "SNB-75", "test": "Growth inhibition of human SNB75 cells assessed as cell viability at 1 uM incubated for 48 hrs by sulforhodamine B assay", "conditions": "SNB-75, 48 h, read-out: Activity"}, "[18]": {"test_system": "SK-MEL-5", "test": "Growth inhibition of human SK-MEL-5 cells assessed as cell viability at 0.001 uM incubated for 48 hrs by sulforhodamine B assay relative to control", "conditions": "SK-MEL-5, 48 h, read-out: Activity"}, "[19]": {"test_system": "TK-10", "test": "Growth inhibition of human TK10 cells incubated for 48 hrs by sulforhodamine B assay", "conditions": "TK-10, 48 h", "outline": "as §3"}, "[20]": {"test_system": "A498", "test": "Growth inhibition of human A498 cells incubated for 48 hrs by sulforhodamine B assay", "conditions": "A498, 48 h", "outline": "as §2"}, "[21]": {"test_system": "SNB-75", "test": "Growth inhibition of human SNB75 cells assessed as cell viability at 0.001 uM incubated for 48 hrs by sulforhodamine B assay relative to control", "conditions": "SNB-75, 48 h, read-out: Activity"}, "[22]": {"conditions": "read-out: LC50 (the source's name)"}, "[23]": {"conditions": "read-out: pLC50 (the source's name) (converted)"}}}
{"smiles": "CC1=C(C(=O)OCc2ccccc2)C(c2ccc3c(c2)OCO3)n2c(nc3ccccc32)N1", "note": "(racemic)", "values": [{"measurement": "viability at 0.1 µM", "setting": "[1]", "value": 99, "unit": "%"}, {"measurement": "viability at 1 µM", "setting": "[2]", "value": 8, "unit": "%"}, {"measurement": "viability at 100 µM", "setting": "[3]", "value": 9, "unit": "%"}, {"measurement": "viability at 1 µM", "setting": "[4]", "value": 43, "unit": "%"}, {"measurement": "CC50", "setting": "[5]; [22]", "value": "> 100", "unit": "µM"}, {"measurement": "TGI", "setting": "[5]; read-out: TGI", "value": "> 100", "unit": "µM"}, {"measurement": "CC50", "setting": "[5]; [23]", "value": "> 100", "unit": "µM"}, {"measurement": "TGI", "setting": "[5]; read-out: pTGI", "value": "> 100", "unit": "µM"}, {"measurement": "GI50", "setting": "[6]; read-out: GI50", "value": 0.44, "unit": "µM"}, {"measurement": "LC50", "setting": "[6]; read-out: LC50", "value": "> 100", "unit": "µM"}, {"measurement": "TGI", "setting": "[6]; read-out: TGI", "value": "> 100", "unit": "µM"}, {"measurement": "GI50", "setting": "[6]; read-out: pGI50 (converted)", "value": 0.437, "unit": "µM"}, {"measurement": "LC50", "setting": "[6]; read-out: pLC50 (converted)", "value": "> 100", "unit": "µM"}, {"measurement": "TGI", "setting": "[6]; read-out: pTGI", "value": "> 100", "unit": "µM"}, {"measurement": "GI50", "setting": "[7]; read-out: GI50", "value": 0.41, "unit": "µM"}, {"measurement": "CC50", "setting": "[7]; [22]", "value": "> 100", "unit": "µM"}, {"measurement": "TGI", "setting": "[7]; read-out: TGI", "value": "> 100", "unit": "µM"}, {"measurement": "GI50", "setting": "[7]; read-out: pGI50 (converted)", "value": 0.407, "unit": "µM"}, {"measurement": "CC50", "setting": "[7]; [23]", "value": "> 100", "unit": "µM"}, {"measurement": "TGI", "setting": "[7]; read-out: pTGI", "value": "> 100", "unit": "µM"}, {"measurement": "viability at 100 µM", "setting": "[8]", "value": 24, "unit": "%"}, {"measurement": "viability at 100 µM", "setting": "[9]", "value": 10, "unit": "%"}, {"measurement": "viability at 0.001 µM", "setting": "[10]", "value": 94, "unit": "%"}, {"measurement": "viability at 0.1 µM", "setting": "[11]", "value": 100, "unit": "%"}, {"measurement": "viability at 0.001 µM", "setting": "[12]", "value": 95, "unit": "%"}, {"measurement": "GI50", "setting": "[13]; read-out: GI50", "value": 0.55, "unit": "µM"}, {"measurement": "CC50", "setting": "[13]; [22]", "value": "> 100", "unit": "µM"}, {"measurement": "TGI", "setting": "[13]; read-out: TGI", "value": "> 100", "unit": "µM"}, {"measurement": "GI50", "setting": "[13]; read-out: pGI50 (converted)", "value": 0.55, "unit": "µM"}, {"measurement": "CC50", "setting": "[13]; [23]", "value": "> 100", "unit": "µM"}, {"measurement": "TGI", "setting": "[13]; read-out: pTGI", "value": "> 100", "unit": "µM"}, {"measurement": "viability at 1 µM", "setting": "[14]", "value": 52, "unit": "%"}, {"measurement": "viability at 100 µM", "setting": "[15]", "value": 18, "unit": "%"}, {"measurement": "Activity", "setting": "[16]", "value": 37.59, "unit": "%"}, {"measurement": "viability at 1 µM", "setting": "[17]", "value": -8, "unit": "%"}, {"measurement": "viability at 0.001 µM", "setting": "[18]", "value": 98, "unit": "%"}, {"measurement": "GI50", "setting": "[19]; read-out: GI50", "value": "> 100", "unit": "µM"}, {"measurement": "CC50", "setting": "[19]; [22]", "value": "> 100", "unit": "µM"}, {"measurement": "TGI", "setting": "[19]; read-out: TGI", "value": "> 100", "unit": "µM"}, {"measurement": "GI50", "setting": "[19]; read-out: pGI50 (converted)", "value": "> 100", "unit": "µM"}, {"measurement": "CC50", "setting": "[19]; [23]", "value": "> 100", "unit": "µM"}, {"measurement": "TGI", "setting": "[19]; read-out: pTGI", "value": "> 100", "unit": "µM"}, {"measurement": "GI50", "setting": "[20]; read-out: GI50", "value": 0.36, "unit": "µM"}, {"measurement": "CC50", "setting": "[20]; [22]", "value": "> 100", "unit": "µM"}, {"measurement": "TGI", "setting": "[20]; read-out: TGI", "value": "> 100", "unit": "µM"}, {"measurement": "GI50", "setting": "[20]; read-out: pGI50 (converted)", "value": 0.363, "unit": "µM"}, {"measurement": "CC50", "setting": "[20]; [23]", "value": "> 100", "unit": "µM"}, {"measurement": "TGI", "setting": "[20]; read-out: pTGI", "value": "> 100", "unit": "µM"}, {"measurement": "viability at 0.001 µM", "setting": "[21]", "value": 61, "unit": "%"}]}
